Assay results from PubChem BioAssay AID822 (SRMLSC, 2007).
Active and inactive are the calls of the source.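 Rule for the calls: active = half-maximal effective dose for blocking growth of human endothelial cells at most 100 µM; inactive = the rest.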

System: HUVEC proliferation, viability ATP luminescence
Assay: HUVEC proliferation inhibition, dose response, cell-based, ATP luminescence (AID 822);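 note: cells exposed to compound for 72 h before the ATP read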
Outline: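 Material: HUVEC. Input: 1250 cells per well. Medium: endothelial basal medium (EBM) with 2% fetal bovine serum, collagen-coated wells. Compound: 0.039–20 µM, 0.2% DMSO. Times: compound treatment 72 h, 37 °C. Technique: CellTiter-Glo ATP luminescence. Read-out basis: % viability and fitted EC50. Format: collagen-coated multiwell plates.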

| SMILES | EC50 |
| --- | --- |
| CCC1(C)Cc2c(sc3[nH]c(=S)n(Cc4ccccc4)c(=O)c23)CO1 (configuration not stated) | 3.07 µM |
| COC(=O)COc1ccc(S(=O)(=O)NCCC2=CCCCC2)cc1Cl | 9.76 µM |
| CC(Nc1nc(N2CCCC2)nc2ccccc12)c1ccccc1 (configuration not stated) | 5.19 µM |
| CCCSc1nc2c(cnn2-c2ccc(C)cc2)c(=O)[nH]1 | 5.19 µM |
| COC(=O)c1ccc2c(=O)n(Cc3ccco3)c(SCC(=O)Nc3ccc(C)c(Cl)c3)nc2c1 | 9.21 µM |
| COc1cc(/C=C/c2ccc3cccc(OC)c3n2)c(OC(C)=O)c([N+](=O)[O-])c1 | 6.27 µM |
| Cc1ccccc1N1C(=O)CC(Sc2nnc(-c3ccccc3)o2)C1=O (configuration not stated) | 15.2 µM |
| O=C(CSc1ccc2c(c1)OCCO2)Nc1ccc(Cl)cn1 | 5.53 µM |
| CCN(CC)CC(=O)Nc1ccc(-c2nc3cc(NC(=O)CN(CC)CC)ccc3o2)cc1 | > 10 µM (inactive) |
| Cc1ccc(C)n1NC(=O)c1ccccc1O | > 10 µM (inactive) |
| COc1cc(N=c2ssnc2Cl)cc(OC)c1OC | 13.4 µM |
| CCCCN(CC)S(=O)(=O)c1ccc(C(=O)Nc2nnc(-c3ccccc3Cl)o2)cc1 | 3.8 µM |
| Cc1ccccc1C(=O)c1cccn1CC(=O)NCCN1CCN(c2cccc(C)c2C)CC1 | 8.36 µM |
| Cc1cc2nc(C3CCN(CC4COc5ccccc5O4)CC3)[nH]c2cc1C (configuration not stated) | 19.8 µM |
| CNC(=O)c1ccc(-c2sc3nc(N4CCOCC4)c4c(c3c2N)CCCC4)o1 | 10.5 µM |
| Cc1ccccc1CS(=O)(=O)c1nnc([C@H](CC(C)C)NC(=O)OC(C)(C)C)o1 | 12 µM |
| CCN1CCN(c2cc(C)c3cc(NC(=O)c4ccc(OC)c(OC)c4)ccc3n2)CC1 | 13.6 µM |
| CC(C)c1ccc(C2C3CSCC=C3C(C#N)=C(N)C2(C#N)C#N)cc1 (configuration not stated) | 4.86 µM |
| C=CCc1ccc(OCC(O)CN2CCC(Cc3ccccc3)CC2)c(OC)c1 (configuration not stated) | 9.81 µM |
| N#CC(c1ccccc1)c1ccc2c(C(F)(F)F)cc(C(F)(F)F)nc2n1 (configuration not stated) | 16.7 µM |
| CN1CCN(S(=O)(=O)c2ccc(NC(=O)Nc3cccc(Cl)c3)cc2)CC1 | 6.85 µM |
| CCCOC(=O)c1ccc(Oc2c(-c3ccc(OC)cc3O)n[nH]c2C)cc1 | 9.48 µM |

| SMILES | EC50 |
| --- | --- |
| Cc1ccc(C(=O)c2c(C)oc3c2C(=O)C(=O)c2ccccc2-3)cc1 | 20 µM |
| COC(=O)CS(=O)(=O)c1nnc([C@H](Cc2ccccc2)NC(=O)OC(C)(C)C)o1 | 8.85 µM |
| COc1ccc2nc(NC(=O)CSC3=NCCS3)sc2c1 | 4.95 µM |
| CCCOC(=O)c1ccc(Oc2cn[nH]c2-c2ccc(OCC)cc2O)cc1 | 9.51 µM |
| CN1CCN(Cc2cc(COCc3ccccc3)c3cccnc3c2O)CC1 | 6.08 µM |
| CCCCc1oc2ccccc2c1C(=O)c1cc(I)c(OCCN(CC)CC)c(I)c1 | 5.72 µM |
| CCCn1c(Nc2nc3ccccc3n2C)nc2ccccc21 | 3.01 µM |
| CCn1cc(C(=O)NCCc2ccccc2)c(=O)c2cc(F)c(N3CCN(C)CC3)cc21 | 16.8 µM |
| Cc1ccccc1NS(=O)(=O)c1ccc(N2CCCC2=O)cc1 | 19.6 µM |
| CCOC(=O)c1sc2nc(C(C)C)c3c(c2c1N)CC(C)(C)OC3 | 20.8 µM |
| Cc1sc2nc(SCC(=O)C(C)(C)C)n(Cc3ccco3)c(=O)c2c1C | 13.9 µM |
| CCOC(=O)c1ccc(NC(=O)CCc2nc(-c3cccc(C)c3)no2)cc1 | 19.2 µM |
| OCCNc1nc2ccccc2n1-c1ncnc2sc3c(c12)CCC3 | 11.4 µM |
| Cc1cccc(-c2nnc(NC(=O)c3ccc(Cl)cc3)o2)c1 | 2.78 µM |
| O=C(Cn1c(=O)n(CCCC(=O)NC2CCCC2)c(=O)c2ccccc21)NCCC1=CCCCC1 | 18.1 µM |
| COc1c(F)c(F)c(C(=O)Nc2ccc(N3CCN(Cc4ccccc4)CC3)cc2)c(F)c1F | 10.9 µM |
| O=C(Nc1ccc(N2CCOCC2)cc1)Nc1ccc2nc(-c3ccco3)c(-c3ccco3)nc2c1 | 7.18 µM |
| CCCc1ccc(Oc2c(-c3ccc(O)c(C)c3O)n[nH]c2C)cc1 | 9.55 µM |
| Cc1cccc(C)c1N1CCN(c2ccc3nnc(C(F)(F)F)n3n2)CC1 | 5.78 µM |
| CC(C)C1Cc2c(sc3[nH]c(=S)n(Cc4ccccc4)c(=O)c23)CO1 (configuration not stated) | 3.05 µM |
| CCOC(=O)c1cnc(-n2nc(C)cc2C)nc1NCc1ccc2c(c1)OCO2 | 2.34 µM |
| CCN(CC)c1cc(C)c2cc(NC(=O)c3ccc(Br)o3)ccc2n1 | 11.3 µM |

| SMILES | EC50 |
| --- | --- |
| CC(C)CC[n+]1ccn(C2=C([O-])c3ccccc3C(=O)/C2=N\S(=O)(=O)c2ccccc2)c1 | 5.38 µM |
| CN(C)c1ccc(/C=C(\C#N)C(=O)Nc2nc3c(s2)CCN(Cc2ccccc2)C3)cc1 | 3.88 µM |
| COc1ccc(Cl)cc1N1CCN(CCNC(=O)Nc2ccccc2C)CC1 | 5.83 µM |
| CCCCCCn1c(O)c(C=NC2CCCCC2N)c(=O)[nH]c1=O (configuration not stated) | 9.15 µM |
| CN1CCN(C(=O)c2ccc(COc3ccc(Cl)cc3Cl)cc2)CC1 | 13.3 µM |
| CCc1nc(SCC(=O)Nc2ccc3c(c2)OCCO3)c2oc3ccccc3c2n1 | 9.5 µM |
| Oc1c(CN2CCN(c3ccccn3)CC2)cc(Cl)c2cccnc12 | 7.42 µM |
| Cc1ccccc1CS(=O)(=O)c1nnc([C@H](Cc2ccccc2)NC(=O)OC(C)(C)C)o1 | 11.4 µM |
| OC(COc1ccc(Cl)c2ccccc12)CN1CCN(c2ccccn2)CC1 (configuration not stated) | 12.3 µM |
| Cc1ccc2[nH]c(=O)c(C3C(C#N)=C(N)Oc4c3ccc3cccnc43)cc2c1 (configuration not stated) | 9.52 µM |
| CCOc1cc(S(=O)(=O)N2CC=C(c3ccc(F)cc3)CC2)c(OCC)cc1-n1cnnn1 | 20 µM |
| CC(C)OCCCN1C(=O)c2[nH]nc(-c3ccccc3O)c2C1c1cccc(Cl)c1 (configuration not stated) | 15.7 µM |
| Cc1cc(NC(=O)c2cc(-c3ccncc3)nc3c(C)cccc23)no1 | 6.87 µM |
| CCOC(=O)N1CCC(c2cc(=O)n3[nH]c(C)c(-c4ccc(F)cc4)c3n2)CC1 | 6.46 µM |
| COc1ccccc1C1CC(c2c(-c3ccccc3)c3cc(Cl)ccc3[nH]c2=O)=NN1S(C)(=O)=O (configuration not stated) | 8.65 µM |
| COC(=O)COc1ccc(S(=O)(=O)NCCC2=CCCCC2)cc1 | 10.4 µM |
| Cn1nc(C(C)(C)C)cc1C(=O)NCc1ccc(N2CCCC2=O)cc1 | 16 µM |
| COC(=O)c1c(C)n(-c2ccc(OC)cc2)c2ccc(O)cc12 | 8.97 µM |
| Cc1cccc2c1N(CCCOc1ccc(C(C)(C)C)cc1)C(=O)C2=O | 9.1 µM |
| CN1CCN(c2ccccc2NC(=O)c2ccc(OCc3ccccc3)cc2)CC1 | 10.8 µM |
| COc1cc(OC)cc(C(=O)Nc2ccc(-c3nc4ccccc4o3)cc2)c1 | 6.75 µM |
| O=C(Nc1ccc(Cl)c(Cl)c1)C1=Cc2ccccc2OC1 | 7.93 µM |

| SMILES | EC50 |
| --- | --- |
| CC1(C)Nc2ccc(O)cc2-c2c1ssc2=S | 4.58 µM |
| Cc1ccc(-n2c(SCC(=O)Nc3ccc4c(c3)OCO4)nnc2-c2cccs2)cc1 | 8.21 µM |
| CCCCn1c(SCC(=O)Nc2cc(NC(=O)c3ccco3)ccc2C)nc2ccccc2c1=O | 12.2 µM |
| Oc1ccccc1-c1nnc(SCCN2CCOCC2)n1Cc1ccccc1 | 13.6 µM |
| Cc1ccc(-c2nn3c(C)nnc3s2)cc1NC(=O)c1ccc(-c2cccc(Cl)c2)o1 | 4.71 µM |
| Cc1oc(-c2ccccc2F)nc1CN1CCC(C(=O)NCCC2=CCCCC2)CC1 | 12.4 µM |
| O=S1(=O)C=C(Sc2nnc(-c3ccccc3)o2)c2ccccc21 | 4.25 µM |
| COc1ccc2nc(Nc3nc(CSc4nnnn4-c4ccccc4)cc(=O)[nH]3)nc(C)c2c1 | 4.49 µM |
| c1ccc(CC2CCN(C3=Nc4cccc5cccc3c45)CC2)cc1 | 3.02 µM |
| Cc1occc1-c1nnc(SCC(=O)NCc2cccs2)n1-c1ccc(F)cc1 | 15.2 µM |
| O=C(Nc1ccc2nn(-c3ccccc3)nc2c1)c1ccc2c(c1)OCCO2 | 20 µM |
| COc1ccc(N/N=C2/CCCCC2=O)cc1 | 3.51 µM |
| Cc1cc(NC(=O)COC(=O)C(Nc2ccc(C(F)(F)F)cc2Cl)C(C)C)no1 (configuration not stated) | 12.2 µM |
| CCOC(=O)c1cnc(-n2nc(C)cc2C)nc1NC1CCCCC1 | 0.27 µM |
| Cc1ccc(C)c(C(C)NC(=O)C2C3CCC(O3)C2C(=O)O)c1 (configuration not stated) | 16.3 µM |
| N#Cc1nc(-c2ccc(OCc3ccccc3)cc2)oc1NCCCn1ccnc1 | 5.83 µM |
| Cc1ccc2[nH]c3c(c2c1)CCC3=O | 14.7 µM |
| O=C1NCCCC2c3cc(O)c4ccccc4c3OC12N1CCCCC1 (configuration not stated) | 3.25 µM |
| CCCOc1ccc(-c2nc(C#N)c(NCCCn3ccnc3)o2)cc1 | 11.3 µM |
| CCSc1nnc(NC(=O)c2ccccn2)s1 | 1.81 µM |
| CCOC(=O)C1=C(N)n2c(s/c(=C/c3ccco3)c2=O)=C(C(=O)OC)C1c1ccco1 (configuration not stated) | 5.98 µM |
| Cc1ccc(N=Nc2c(C)[nH][nH]c2=O)c(C)c1 | 7.59 µM |

| SMILES | EC50 |
| --- | --- |
| CCn1c(=O)cc(C(=O)OC)sc1=Nc1ccc(F)c(F)c1 | 11.7 µM |
| Cc1ccccc1NC(=O)CSC(N)=O | 19 µM |
| CN(c1ccccc1)S(=O)(=O)c1ccc(C(=O)Nc2nnc(-c3ccc(F)cc3)o2)cc1 | 1.74 µM |
| COc1ccc(NC(=O)/C(Cl)=C(/Cl)S(=O)(=O)Cc2ccccc2)cn1 | 4.48 µM |
| N=c1c2c(-c3ccccc3)c(-c3ccccc3)oc2ncn1CCCN1CCOCC1 | 13.6 µM |
| Cc1cc(=O)[nH]c2ccc(Cl)cc12 | > 10 µM (inactive) |
| Nc1c(C(=O)C2CC2)sc2nc(-c3cccs3)cc(C(F)(F)F)c12 | 8.07 µM |
| CSc1nc2c(cnn2-c2ccc(C)c(C)c2)c(=O)[nH]1 | 17.8 µM |
| Cc1ccccc1-c1nc(CN2CCC(C(=O)NCCC3=CCCCC3)CC2)c(C)o1 | 6.73 µM |
| COc1ccccc1N1C(=O)N(C(C)=O)C2C1Nc1ccccc1N2C (configuration not stated) | 6.17 µM |
| CCOc1cc(/C=C\c2[nH]c(=O)[nH]c(=O)c2[N+](=O)[O-])ccc1OC(C)CC (configuration not stated) | 4.12 µM |
| N#Cc1nc(COc2ccc(-c3ccccc3)cc2)oc1NCCCN1CCOCC1 | 10.6 µM |
| COc1ccc(C2Oc3ccccc3C3=C2C(c2cccs2)n2ncnc2N3)cc1 (configuration not stated) | 16.3 µM |
| COc1ccc(Nc2nc(N3CCCC3)nc3ccccc23)c(OC)c1 | 12.5 µM |
| Cc1cccc(C)c1OCC(=O)N=Nc1c(O)[nH]c2ccc(Br)cc12 | 7.15 µM |
| COc1ccccc1-c1cc(C(=O)Nc2cc(C)n(Cc3ccc(Cl)cc3)n2)no1 | 5.84 µM |
| O=C(CCN1CCN(Cc2ccccc2)CC1)Nc1ccc(OCc2ccccc2)cc1 | 14.1 µM |
| CCOc1cc(/C=N\NC(=O)Cn2nc([N+](=O)[O-])cc2C)ccc1OCc1cccc2ccccc12 | 20.7 µM |
| Cc1nn2c(NCCCN(C)C)c3c(nc2c1-c1ccccc1)CCC3 | 12.2 µM |
